Measurements reported in ChEMBL document CHEMBL1134280, “Discovery and biological evaluation of a new family of potent inhibitors of the dual specificity protein phosphatase Cdc25” (J Med Chem, 2001).

Each compound was assayed against T1, M-phase inducer phosphatase 2 (Homo sapiens, UniProt P30305) (assay: Inhibitory activity against recombinant human cell division cycle 25B).
T1 sequence (P30305 whole entry): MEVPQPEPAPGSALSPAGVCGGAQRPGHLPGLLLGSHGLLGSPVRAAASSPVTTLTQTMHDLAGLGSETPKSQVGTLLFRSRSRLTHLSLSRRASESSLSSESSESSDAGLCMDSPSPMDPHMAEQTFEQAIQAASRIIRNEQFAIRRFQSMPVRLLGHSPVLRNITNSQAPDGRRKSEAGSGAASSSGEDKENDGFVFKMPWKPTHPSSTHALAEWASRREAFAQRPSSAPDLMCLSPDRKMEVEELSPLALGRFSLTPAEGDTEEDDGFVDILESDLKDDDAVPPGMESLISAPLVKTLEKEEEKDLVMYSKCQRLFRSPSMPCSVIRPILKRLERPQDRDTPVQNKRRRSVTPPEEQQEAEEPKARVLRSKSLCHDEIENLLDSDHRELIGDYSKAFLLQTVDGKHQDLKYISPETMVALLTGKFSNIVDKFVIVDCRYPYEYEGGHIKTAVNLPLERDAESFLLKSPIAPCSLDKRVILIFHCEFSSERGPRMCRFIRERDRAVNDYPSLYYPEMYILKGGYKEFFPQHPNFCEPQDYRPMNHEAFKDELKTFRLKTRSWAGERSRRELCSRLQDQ
Summary of the method: (§1)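 GST-fusion enzyme (Cdc25B₂, VHR) or human recombinant PTP1B, with O-methyl fluorescein phosphate as substrate in a miniaturized microtiter format. IC50 values were taken from concentration–response data.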

Question: Which IC50 does the source give for `O=C1C=CC(=O)c2ncccc21` here?
Answer: 3 µM

Question: With `O=C1C(Cl)=C(NCCc2c[nH]c3ccccc23)C(=O)c2ncccc21` as the compound, how does the IC50 read?
Answer: 5.1 µM

Question: For `O=C1C(Cl)=C(NC2CCc3ccccc32)C(=O)c2ncccc21` (centres undefined), which IC50 is on record?
Answer: 0.3 µM

Question: How did the IC50 turn out when `O=C1/C(=N\C(Cc2c[nH]c3ccccc23)C(=O)O)C(Cl)=C(O)c2cccnc21` (centres undefined) was run?
Answer: 16 µM

Question: For `O=C1C(Cl)=C(Cl)C(=O)c2ncccc21`, which IC50 is on record?
Answer: 4.6 µM

Question: Which IC50 does the source give for `CC(/N=C1\C=C(O)c2cccnc2C1=O)C(O)c1ccccc1` (centres undefined) here?
Answer: 0.51 µM

Question: With `O=C1C(Cl)=C(Cl)C(=O)c2cnncc21` as the compound, how does the IC50 read?
Answer: 8.9 µM

Question: `COC(=O)c1nc(-c2ccc3c(n2)C(=O)C(=N)C(OC)=C3O)c(N)c(-c2ccc(OC)c(OC)c2O)c1C` was tested. Which IC50 did it give?
Answer: 0.37 µM

Question: Which IC50 does the source give for `O=C1C(Cl)=C(NCCN2CCOCC2)C(=O)c2cnncc21` here?
Answer: 0.43 µM

Question: With `COc1cc(CC/N=C2\C=C(O)c3cccnc3C2=O)ccc1O` as the compound, how does the IC50 read?
Answer: 0.45 µM

Question: With `CCCCCCOc1ccc(NC2=C(Cl)C(=O)c3cccnc3C2=O)cc1` as the compound, how does the IC50 read?
Answer: 0.93 µM

Question: `CC(/N=C1\C=C(O)c2ncccc2C1=O)C(O)c1ccccc1` (centres undefined) was tested. Which IC50 did it give?
Answer: 0.67 µM

Question: For `O=C1C(Cl)=C(Cl)C(=O)c2ncncc21`, which IC50 is on record?
Answer: 4.8 µM

Question: Which IC50 does the source give for `O=C1C(Cl)=C(NCCN2CCOCC2)C(=O)c2cnccc21` here?
Answer: 0.59 µM

Question: Which IC50 does the source give for `O=C1/C(=N/CCc2cc(Br)c(O)c(Br)c2)C=C(O)c2cccnc21` here?
Answer: 0.64 µM

Question: For `O=C1C(Cl)=C(N2CCN(CCOCCO)CC2)C(=O)c2ncccc21`, which IC50 is on record?
Answer: 0.9 µM

Question: How did the IC50 turn out when `O=C1C(NCCN2CCOCC2)=C(Cl)C(=O)c2ncccc21` was run?
Answer: 0.82 µM

Question: With `O=C1C(Cl)=C(Cl)C(=O)c2cnccc21` as the compound, how does the IC50 read?
Answer: 1.5 µM

These compounds were tested against Dual specificity protein phosphatase 3 (Homo sapiens, UniProt P51452) (assay: Inhibitory Activity against Recombinant Human VHR).
Dual specificity protein phosphatase 3, sequence (P51452 whole entry): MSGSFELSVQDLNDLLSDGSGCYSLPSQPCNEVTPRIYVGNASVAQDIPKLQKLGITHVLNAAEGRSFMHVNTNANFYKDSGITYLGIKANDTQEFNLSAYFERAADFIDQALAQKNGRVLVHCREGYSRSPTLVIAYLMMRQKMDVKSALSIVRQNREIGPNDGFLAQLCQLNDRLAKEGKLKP
Summary of the method: as §1, with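 “format. After 60 min at ambient temperature, product fluorescence was read (excitation 485/20, emission 530/30).” for “format.”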

Question: How did the IC50 turn out when `O=C1C=CC(=O)c2ncccc21` was run?
Answer: > 10 µM

Question: `O=C1C(Cl)=C(NCCc2c[nH]c3ccccc23)C(=O)c2ncccc21` was tested. Which IC50 did it give?
Answer: > 10 µM

Question: For `O=C1C(Cl)=C(NCCN2CCOCC2)C(=O)c2ncccc21`, which IC50 is on record?
Answer: 4 µM

Question: For `O=C1/C(=N\C(Cc2c[nH]c3ccccc23)C(=O)O)C(Cl)=C(O)c2cccnc21` (centres undefined), which IC50 is on record?
Answer: > 10 µM

Question: For `O=C1C(Cl)=C(Cl)C(=O)c2ncccc21`, which IC50 is on record?
Answer: > 10 µM

Question: `CC(/N=C1\C=C(O)c2cccnc2C1=O)C(O)c1ccccc1` (centres undefined) was tested. Which IC50 did it give?
Answer: 16 µM

Question: Which IC50 does the source give for `O=C1C(Cl)=C(Cl)C(=O)c2cnncc21` here?
Answer: > 10 µM

Question: `COC(=O)c1nc(-c2ccc3c(n2)C(=O)C(=N)C(OC)=C3O)c(N)c(-c2ccc(OC)c(OC)c2O)c1C` was tested. Which IC50 did it give?
Answer: 5.1 µM

Question: Which IC50 does the source give for `O=C1C(Cl)=C(NCCN2CCOCC2)C(=O)c2cnncc21` here?
Answer: 1.1 µM

Question: Which IC50 does the source give for `COc1cc(CC/N=C2\C=C(O)c3cccnc3C2=O)ccc1O` here?
Answer: 17 µM

Question: `CCCCCCOc1ccc(NC2=C(Cl)C(=O)c3cccnc3C2=O)cc1` was tested. Which IC50 did it give?
Answer: > 10 µM

Question: `CC(/N=C1\C=C(O)c2ncccc2C1=O)C(O)c1ccccc1` (centres undefined) was tested. Which IC50 did it give?
Answer: > 10 µM

Question: `O=C1C(Cl)=C(Cl)C(=O)c2ncncc21` was tested. Which IC50 did it give?
Answer: > 10 µM

Question: For `O=C1C(Cl)=C(NCCN2CCOCC2)C(=O)c2cnccc21`, which IC50 is on record?
Answer: > 10 µM

Question: How did the IC50 turn out when `O=C1/C(=N/CCc2cc(Br)c(O)c(Br)c2)C=C(O)c2cccnc21` was run?
Answer: 8.5 µM

Question: Which IC50 does the source give for `O=C1C(Cl)=C(N2CCN(CCOCCO)CC2)C(=O)c2ncccc21` here?
Answer: > 10 µM

Question: With `O=C1C(NCCN2CCOCC2)=C(Cl)C(=O)c2ncccc21` as the compound, how does the IC50 read?
Answer: > 10 µM

Question: `O=C1C(Cl)=C(Cl)C(=O)c2cnccc21` was tested. Which IC50 did it give?
Answer: > 10 µM

What follows are compounds tested against T2, Tyrosine-protein phosphatase non-receptor type 1 (Homo sapiens, UniProt P18031) (assay: Inhibitory Activity against Recombinant Human PTP1).
T2 sequence (P18031 whole entry): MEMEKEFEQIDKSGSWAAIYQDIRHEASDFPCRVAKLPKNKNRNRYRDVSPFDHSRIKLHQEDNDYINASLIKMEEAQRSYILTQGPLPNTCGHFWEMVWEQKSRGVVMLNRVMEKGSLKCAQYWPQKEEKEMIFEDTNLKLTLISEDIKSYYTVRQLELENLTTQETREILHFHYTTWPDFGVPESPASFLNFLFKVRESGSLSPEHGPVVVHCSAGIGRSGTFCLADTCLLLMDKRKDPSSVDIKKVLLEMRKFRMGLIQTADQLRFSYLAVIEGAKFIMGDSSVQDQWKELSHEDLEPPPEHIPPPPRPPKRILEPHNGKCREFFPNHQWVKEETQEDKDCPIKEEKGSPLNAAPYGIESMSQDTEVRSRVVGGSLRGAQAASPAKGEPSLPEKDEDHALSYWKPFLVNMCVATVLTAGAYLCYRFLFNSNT
Summary of the method: as §1, with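 “format. After 60 min at ambient temperature, product fluorescence was read (excitation 485/20, emission 530/30).” for “format.”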

Question: With `O=C1C=CC(=O)c2ncccc21` as the compound, how does the IC50 read?
Answer: > 10 µM

Question: With `O=C1C(Cl)=C(NCCc2c[nH]c3ccccc23)C(=O)c2ncccc21` as the compound, how does the IC50 read?
Answer: > 10 µM

Question: Which IC50 does the source give for `O=C1C(Cl)=C(NCCN2CCOCC2)C(=O)c2ncccc21` here?
Answer: > 100 µM

Question: With `O=C1/C(=N\C(Cc2c[nH]c3ccccc23)C(=O)O)C(Cl)=C(O)c2cccnc21` (centres undefined) as the compound, how does the IC50 read?
Answer: > 10 µM

Question: For `O=C1C(Cl)=C(Cl)C(=O)c2ncccc21`, which IC50 is on record?
Answer: > 10 µM

Question: With `CC(/N=C1\C=C(O)c2cccnc2C1=O)C(O)c1ccccc1` (centres undefined) as the compound, how does the IC50 read?
Answer: > 100 µM

Question: For `O=C1C(Cl)=C(Cl)C(=O)c2cnncc21`, which IC50 is on record?
Answer: > 10 µM

Question: For `COC(=O)c1nc(-c2ccc3c(n2)C(=O)C(=N)C(OC)=C3O)c(N)c(-c2ccc(OC)c(OC)c2O)c1C`, which IC50 is on record?
Answer: 8.7 µM

Question: `O=C1C(Cl)=C(NCCN2CCOCC2)C(=O)c2cnncc21` was tested. Which IC50 did it give?
Answer: 9.8 µM

Question: For `COc1cc(CC/N=C2\C=C(O)c3cccnc3C2=O)ccc1O`, which IC50 is on record?
Answer: > 100 µM

Question: Which IC50 does the source give for `CCCCCCOc1ccc(NC2=C(Cl)C(=O)c3cccnc3C2=O)cc1` here?
Answer: > 10 µM

Question: For `CC(/N=C1\C=C(O)c2ncccc2C1=O)C(O)c1ccccc1` (centres undefined), which IC50 is on record?
Answer: > 10 µM

Question: `O=C1C(Cl)=C(Cl)C(=O)c2ncncc21` was tested. Which IC50 did it give?
Answer: > 10 µM

Question: For `O=C1C(Cl)=C(NCCN2CCOCC2)C(=O)c2cnccc21`, which IC50 is on record?
Answer: > 10 µM

Question: For `O=C1/C(=N/CCc2cc(Br)c(O)c(Br)c2)C=C(O)c2cccnc21`, which IC50 is on record?
Answer: 8 µM

Question: With `O=C1C(Cl)=C(N2CCN(CCOCCO)CC2)C(=O)c2ncccc21` as the compound, how does the IC50 read?
Answer: > 10 µM

Question: For `O=C1C(NCCN2CCOCC2)=C(Cl)C(=O)c2ncccc21`, which IC50 is on record?
Answer: > 10 µM

Question: With `O=C1C(Cl)=C(Cl)C(=O)c2cnccc21` as the compound, how does the IC50 read?
Answer: > 10 µM
